Experiment [1] has as its system T-24. Briefly: Induction of ferroptosis in human T-24 cells assessed as reduction in cellular GSH level at 6 uM incubated for 12 hrs by DTNB reagent based assay. The class given is functional, cell-based.
The test system of experiment [2] is T-24. In words: Induction of ferroptosis in human T-24 cells assessed as increase in intracellular iron level at 6 uM by ICP-MS analysis (reference value: 860.2 +/- 62.3 pg). It counts as functional.
For experiment [3], the system named is T-24. In words: Induction of autophagy in human T-24 cells assessed as increase in autophagosomes at 6 uM in presence of rapamycin measured upto 24 hrs by MDC-EB staining based confocal laser scanning microscopic analysis. It counts as functional, cell-based. To be noted: time hrs <=24. The method in brief:
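Autophagic vacuoles in T24 cells exposed to 6 μM are visualised by MDC blue fluorescence under confocal laser scanning microscopy over a time course up to 24 h. Autophagosomes per cytoplasm area are quantified, with or without co-incubation with rapamycin.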

The subject of experiment [4] is T-24. Briefly: Induction of ferroptosis in human T-24 cells assessed as downregulation of xCT at <6 uM by Western blot analysis. The class given is functional, cell-based. The settings on record: dose microM <6. (A western blot detects proteins with antibodies after separation by electrophoresis.)
In experiment [5] the test system is T-24. Briefly: Induction of apoptosis in human T-24 cells assessed as early apoptotic cells at 3 uM in presence of zVAD incubated for 8 hrs by annexin V-FITC and PI staining based flow cytometry analysis (reference value: 3.37 %). It counts as functional. Background: In flow cytometry, cells or beads pass a laser one at a time.
For experiment [6], the system named is T-24. In words: Induction of apoptosis in human T-24 cells assessed as early apoptotic cells at 6 uM incubated for 8 hrs by annexin V-FITC and PI staining based flow cytometry analysis (reference value: 3.37 %). The class given is functional.
The test system of experiment [7] is T-24. Briefly: Induction of autophagy in human T-24 cells assessed as effect on PI3K level at 6 to 12 uM incubated for 12 hrs by Western blot analysis. The class given is functional, cell-based. The settings on record: dose 6-12 µM.
For experiment [8], the system named is T-24. In words: Induction of ferroptosis in human T-24 cells assessed as downregulation of GPx4 by Western blot analysis. To be noted: dose 6-12 µM. It counts as functional, cell-based.
Experiment [9] relates to T-24. In words: Induction of ferroptosis in human T-24 cells assessed as cellular GPx4 level at 10 uM by HPLC-EC analysis (reference value: 1.71 +/- 0.07 U/mg). It counts as functional.
For experiment [10], the system named is T-24. In words: Induction of ferroptosis in human T-24 cells assessed as cellular GPx4 level at 8 uM by HPLC-EC analysis (reference value: 1.71 +/- 0.07 U/mg). The class given is functional.
For experiment [11], the system named is T-24. Briefly: Induction of ROS accumulation in human T-24 cells at 8 uM incubated for 16 hrs by DCFH-DA dye based luminescence spectrometry relative to control. It counts as functional. The method in brief:
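T24 cells loaded with the DCF probe after exposure to 4, 8 or 12 μM, sampled at times up to 16 h. Intracellular DCF fluorescence is quantified on a luminescence spectrometer and expressed as % of the negative control.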

For experiment [12], the system named is T-24. In words: Induction of apoptosis in human T-24 cells at 3 uM incubated for 8 hrs by Hoechst and PI staining based fluorescence microscopic analysis. To be noted: TDE = time-dependent effect. The class given is functional, cell-based.

The source made the active and inactive calls. The rule behind the calls is not given here.

As to `O=C(Nc1cccc(CNc2ncnc3ccccc23)c1)Nc1ccc(Cl)c(Cl)c1`, the result in experiment [1], in experiment [3] and in experiment [7] was Active. In addition, the Activity in [2] is 1152.3 pg; in experiment [5] it was 2.84%; in experiment [6], 26.6%; in experiment [8], “Dose-dependent effect”; in [9] it was 1.37 U/mg; in experiment [10], 1.49 U/mg. The results for the Activity in experiment [11] and in [12] were 213.3% and “Tde”, respectively. In addition, the outcome in experiment [4] was inactive.
